PREPL inhibitor: PREPL enzyme inhibitors, primary screen, biochemical, fluorescence polarization; actives 0.68% (n = 320,000); recombinant PREPL, fluorescence polarization activity-based probe; inhibition, % at 5.96 µM; AID 2751, 2010; in the data active = inhibition above about 43%;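 note: 0% = enzyme with DMSO and 100% = wells lacking enzyme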
Rpn11 inh: Rpn11 (PSMD14) deubiquitinase inhibitors, primary screen, biochemical, fluorescence polarization, uHTS | human 26S proteasome, Ub4-pepOG fluorescence polarization; 20S core pre-blocked with epoxomicin | inhibition, % at 20 µM | actives 0.59% (n = 360,000);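 active = inhibition at 20 µM, scaled to each plate's controls, above about 33%, limit read from the data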
Target sequence (O00487 whole entry, looked up): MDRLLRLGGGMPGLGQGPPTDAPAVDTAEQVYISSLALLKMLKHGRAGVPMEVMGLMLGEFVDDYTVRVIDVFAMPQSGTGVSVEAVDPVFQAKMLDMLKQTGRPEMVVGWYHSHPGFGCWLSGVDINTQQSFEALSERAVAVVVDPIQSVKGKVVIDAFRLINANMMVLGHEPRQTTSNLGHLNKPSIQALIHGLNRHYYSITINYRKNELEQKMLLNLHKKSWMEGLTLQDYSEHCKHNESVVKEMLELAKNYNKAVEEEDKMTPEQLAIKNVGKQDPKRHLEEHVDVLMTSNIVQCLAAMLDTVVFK
Tb MetRS inh: T. brucei MetRS inhibitors, primary screen, biochemical, luminescence; actives 0.4% (n = 360,000); inhibition, % at 11.9 µM; purified T. brucei MetRS, ATP depletion, Kinase-Glo luminescence;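 active = inhibition above a per-plate cutoff of the control wells' mean inhibition plus 3 SD, cut at about 5.5% in these data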;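 note: 0% = DMSO wells median and 100% = median of wells with control inhibitor compound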
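Assay system: T. brucei methionyl-tRNA synthetase, purified | Medium: HEPES buffer with MgCl2, KCl, DTT, spermine, BSA, pyrophosphatase | Compound: 11.9 µM single point | Incubation: 15 min enzyme-compound preincubation, 2 h reaction, 10 min detection, 25 °C | Measured by: Kinase-Glo luciferase luminescence reporting remaining unconsumed ATP | Measure: % inhibition normalized to control-well medians | Replication: Singlicate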
CSN inh: inhibitors of CSN-mediated cullin deneddylation, primary screen, biochemical, fluorescence polarization, uHTS; Purified CSN, SCF-Nedd8-OG deneddylation; inhibition, % at 12.5 µM; actives 0.38% (n = 360,000); COP9 signalosome complex subunit 5 (Homo sapiens), Q92905;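 active = pattern-corrected inhibition above about 35%, with an unprinted fluorescence ratio check between 0.5 and 1.5, limit read from the data, passing the limit was not always enough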;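 note: 0% = enzyme with substrate and 100% = substrate without enzyme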
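Test system: Human Csn5 produced in HEK293T cells | Compound: 12.5 µM single point | Times: 90 min, room temperature | Signal: Fluorescence polarization readout | Read-out basis: % inhibition of substrate cleavage by Csn5 | Controls: no-enzyme wells high, enzyme-with-substrate wells low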
Neddylation inh: inhibitors of cullin neddylation, primary screen, biochemical, TR-FRET, uHTS, NAE and Ubc12; NEDD8-conjugating enzyme Ubc12 (Homo sapiens) + NEDD8-activating enzyme E1 regulatory …; inhibition, % at 25 µM; actives 0.58% (n = 360,000); AID 651699, 2012; in the data active = inhibition above about 36%
HNF4A DNA FP: change in binding of human HNF4A to DNA, primary screen, biochemical, fluorescence polarization, FITC-DNA | Hepatocyte nuclear factor 4-alpha (Homo sapiens), P41235 | 1 h | activity change, % at 10 µM | actives 0.3% (n = 360,000) | AID 1224865, 2016; in the data active = activity change above about 30%, passing the limit was not always enough
Tb MetRS conf: T. brucei MetRS inhibitors, confirmation, biochemical, luminescence. shares compounds with Tb MetRS inh. actives 93% (n = 1,400). T. brucei MetRS enzyme, luminescence (ATP depletion). inhibition, % at 11.9 µM; in the data active = inhibition above about 7%
Jurkat tox: Jurkat T cell cytotoxicity, cytotoxicity control for T. brucei MetRS inhibitor project, luminescence, high throughput; shares compounds with Tb MetRS inh; Jurkat cells viability, ATP luminescence; inhibition, % at 8.3 µM; actives 12% (n = 1,400); in the data active = inhibition above about 15%;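 note: 0% = vehicle and 100% = reference inhibitor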
TbMetRS FP orth: T. brucei MetRS inhibitors, orthogonal assay for T. brucei MetRS inhibitor project, biochemical, fluorescence polarization; shares compounds with Tb MetRS inh; purified T. brucei MetRS; inhibition, % at 11.9 µM; actives 44% (n = 1,400); in the data active = inhibition above about 17%;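 note: 0% = vehicle wells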
An asterisk follows results filed as active. Shown are actives, neighbours in structure and some others; about 2.4% of the full set was active somewhere.

`O=C(NCc1cccc(Cl)c1)c1cnn2c1NC(c1ccco1)CC2C(F)(F)F` (stereo unspecified) gave PREPL inhibitor 0, Rpn11 inh 13, Tb MetRS inh 10*, CSN inh 5, Neddylation inh 2, HNF4A DNA FP 7, Tb MetRS conf 23*, Jurkat tox 1 and TbMetRS FP orth 14.
For O=C(CCCOc1ccc(Cl)cc1Cl)N/N=C/c1ccccc1 the results were PREPL inhibitor -47, Rpn11 inh -3, Tb MetRS inh 12*, CSN inh -4, Neddylation inh 4, HNF4A DNA FP -1, Tb MetRS conf 39*, Jurkat tox 3 and TbMetRS FP orth 34*.
Screening O=C(COC(=O)CCCOc1ccc(Cl)cc1Cl)Nc1cccc(Cl)c1 returned PREPL inhibitor -31, Rpn11 inh -4, Tb MetRS inh 31*, CSN inh -3, Neddylation inh 4, HNF4A DNA FP -2, Tb MetRS conf 45*, Jurkat tox 1 and TbMetRS FP orth 49*.
Screening COc1ccc(NC(=O)C2(C)CCN2C(=O)c2ccccc2CCc2ccccc2)cc1OC (stereo unspecified) returned Rpn11 inh 4, Tb MetRS inh 0, CSN inh 3, Neddylation inh -7 and HNF4A DNA FP 4.
`CCCOc1cccc(OCC(=O)Nc2nc3ccccc3[nH]2)c1` gave PREPL inhibitor -6, Rpn11 inh -8, Tb MetRS inh 29*, CSN inh 1, Neddylation inh 11, HNF4A DNA FP 1, Tb MetRS conf 48*, Jurkat tox 9 and TbMetRS FP orth 20*.
For COc1cccc(-c2cnc(C(O)c3cc(F)cc(Cl)c3)[nH]2)c1 (stereo unspecified) the results were Rpn11 inh -3, Tb MetRS inh 20*, CSN inh 6, Neddylation inh -7, HNF4A DNA FP 1, Tb MetRS conf 40*, Jurkat tox 0 and TbMetRS FP orth 18*.
For CC(O)(c1cccc(F)c1)c1nc(/C=C/c2ccccc2)cs1 (stereo unspecified) the results were Rpn11 inh -2, Tb MetRS inh 0, CSN inh -4, Neddylation inh -6 and HNF4A DNA FP 3.
`CCOC(=O)C1(C)CCCN(C(=O)c2ccc(OC)cc2)C1` (stereo unspecified) gave Rpn11 inh 4, Tb MetRS inh 0, CSN inh 4, Neddylation inh 0 and HNF4A DNA FP -3.
Screening COc1ccc(CNC(=O)CSc2nnc3c(n2)[nH]c2ccccc23)cc1 returned PREPL inhibitor 8, Rpn11 inh 1, Tb MetRS inh 42*, CSN inh -3, Neddylation inh -6, HNF4A DNA FP 1, Tb MetRS conf 81*, Jurkat tox 4 and TbMetRS FP orth 75*.
O=C(CSc1nc2ccccc2[nH]1)Nc1ccc(F)c(F)c1 was read as PREPL inhibitor -4, Rpn11 inh 0, Tb MetRS inh 36*, CSN inh 5, Neddylation inh 1, HNF4A DNA FP 1, Tb MetRS conf 51*, Jurkat tox 0 and TbMetRS FP orth 26*.
CCc1ccc(C2C(=O)c3ccccc3C2=O)cc1 was read as PREPL inhibitor -9, Rpn11 inh -5, Tb MetRS inh 6.3*, CSN inh 3, Neddylation inh -3, HNF4A DNA FP 2, Tb MetRS conf 3, Jurkat tox 7 and TbMetRS FP orth -7.
COc1ccc(-c2ccc3[nH]c4c(c3c2)CCN2C(=O)[C@@H]([C@H](C)O)[C@@H](N(C)C(=O)Nc3cc(Cl)cc(Cl)c3)C[C@@H]42)cc1 was read as Rpn11 inh 7, Tb MetRS inh 7.8*, CSN inh 2, Neddylation inh -1, HNF4A DNA FP -6, Tb MetRS conf 11*, Jurkat tox 13 and TbMetRS FP orth 12.
For CC(C#N)(NC(=O)CN1CCN(S(=O)(=O)c2ccccc2Cl)CC1)C1CC1 (stereo unspecified) the results were PREPL inhibitor 4, Rpn11 inh 3, Tb MetRS inh 0, CSN inh -4, Neddylation inh -5 and HNF4A DNA FP 2.
For COc1ccc(C(C(=O)Nc2ccc(F)cc2)N2CCN(c3cccc(C(F)(F)F)n3)CC2)cc1 (stereo unspecified) the results were Tb MetRS inh -1, CSN inh 8, Neddylation inh 8 and HNF4A DNA FP -2.
CC(=O)Oc1cc(C(=O)OCC(=O)N2CCc3ccccc3C2)cc(OC(C)=O)c1OC(C)=O was read as PREPL inhibitor 31, Rpn11 inh -6, Tb MetRS inh 0, CSN inh 10, Neddylation inh 6 and HNF4A DNA FP -12.
For CCOC(=O)CNC(=O)N1CCC(CCC(=O)N(C)Cc2ccccc2)CC1 the results were PREPL inhibitor -4, Rpn11 inh -4, Tb MetRS inh 5.7*, CSN inh -2, Neddylation inh 10, HNF4A DNA FP -1, Tb MetRS conf 3, Jurkat tox -7 and TbMetRS FP orth -3.
For O=C(COC(=O)c1cccc(OC(F)F)c1)Nc1cc(S(=O)(=O)N2CCCC2)ccc1Cl the results were Rpn11 inh 5, Tb MetRS inh 0, CSN inh -1, Neddylation inh 0 and HNF4A DNA FP -2.
For O=C(CC1SC(=Nc2ccccc2)N(Cc2ccccn2)C1=O)Nc1ccc(Br)cc1 (stereo unspecified) the results were PREPL inhibitor 16, Rpn11 inh 24, Tb MetRS inh 19*, CSN inh 8, Neddylation inh 2, HNF4A DNA FP 3, Tb MetRS conf 38*, Jurkat tox 3 and TbMetRS FP orth 16.
